For test [1], the system named is RS4-11. Description: Antitumor activity against human RS4:11 cells xenografted in SCID mouse assessed tumor regression at 1 to 5 mg/kg, iv administered 3 times per week for 3 weeks. Format: functional, organism-based. In outline: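 RS4;11 xenografts: 5×10^6 cells in 50% Matrigel injected subcutaneously on the dorsal side of SCID mice, one tumor per mouse. Randomized to treatment or vehicle at ~100 mm3. Intravenous dosing on several schedules, including 3 times per week for 3 weeks and weekly. Volume = L × W2/2; body weight tracked.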
A general note: Xenograft models place foreign cells or tissue in a host animal.

The test system of test [2] is Mus musculus. Description: In vivo Protac activity at cereblon/cullin/BET in tumor of human RS4:11 cells xenografted in SCID mouse assessed as reduction in cMyc protein expression at 1 to 5 mg/kg, iv administered as single dose and measured at 1 to 24 hrs post dose by Western blot analysis. Type of test: functional, organism-based. In outline: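 SCID mice bearing subcutaneous RS4;11 tumors were given a single intravenous dose of 1 or 5 mg/kg. Tumors were harvested at 1, 6 and 24 h, two mice per time point. Tissue was ground in liquid nitrogen and lysed in CST buffer with protease inhibitors. 20 µg lysate per lane was probed for BRD2, BRD3, BRD4, c-Myc and cleaved PARP, with GAPDH as loading control.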

The source of these data is ChEMBL document CHEMBL4382197, “Discovery of QCA570 as an Exceptionally Potent and Efficacious Proteolysis Targeting Chimera (PROTAC) Degrader of the Bromodomain and Extra-Terminal (BET) Proteins Capable of Inducing Complete and Durable Tumor Regression” (J Med Chem, 2018).

Structures are written as SMILES. Calls of active or inactive are those of the source. The calls are words filed in the database; no cut-off is given here.

`Cc1nnc2n1Cc1sc(C#Cc3cnn(CCCC#Cc4cccc5c4CN(C4CCC(=O)NC4=O)C5=O)c3)c(Cc3ccccc3)c1OC2` (configuration not stated): the result in test [1] and in test [2] was Active.
